Compound activity deposited in PubChem by several laboratories.
Casp6 inh: caspase-6 (human) enzyme inhibition; P55212; purified caspase-6, Z-VEID-R110 cleavage fluorescence; inhibition, % at 12.5 µM; 0.53% of 350,000 active;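 active means mean inhibition across replicates at least about 35%, with every replicate also reaching that limit, limit read from the data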;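 further: 0% = median of neutral control wells and 100% = no fluorescence left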
Target sequence (P55212 24-179 limits assumed): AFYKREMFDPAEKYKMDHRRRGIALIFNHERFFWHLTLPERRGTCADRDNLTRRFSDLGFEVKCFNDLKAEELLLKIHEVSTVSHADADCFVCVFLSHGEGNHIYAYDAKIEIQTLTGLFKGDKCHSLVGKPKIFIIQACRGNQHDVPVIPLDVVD
Target sequence (P55212 194-293 limits assumed): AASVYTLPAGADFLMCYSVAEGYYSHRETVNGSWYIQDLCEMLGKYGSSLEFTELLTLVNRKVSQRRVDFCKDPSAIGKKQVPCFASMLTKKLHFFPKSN
NSD2 HMT inh: inhibitors of human histone methyltransferase NSD2. O96028. NSD2 peptide methylation, AlphaScreen, 120 min. inhibition, % at 12.5 µM. 0.54% of 310,000 active. AID 743445; in the data active means inhibition above about 50%
MBD2 inh: inhibitors of human MBD2 binding to methylated oligonucleotide; Q9UBB5; TR-FRET; inhibition, % at 4.4 µM; 0.31% of 370,000 active; AID 686964; in the data active means inhibition above about 13%
Target sequence (Q9UBB5 whole entry, looked up): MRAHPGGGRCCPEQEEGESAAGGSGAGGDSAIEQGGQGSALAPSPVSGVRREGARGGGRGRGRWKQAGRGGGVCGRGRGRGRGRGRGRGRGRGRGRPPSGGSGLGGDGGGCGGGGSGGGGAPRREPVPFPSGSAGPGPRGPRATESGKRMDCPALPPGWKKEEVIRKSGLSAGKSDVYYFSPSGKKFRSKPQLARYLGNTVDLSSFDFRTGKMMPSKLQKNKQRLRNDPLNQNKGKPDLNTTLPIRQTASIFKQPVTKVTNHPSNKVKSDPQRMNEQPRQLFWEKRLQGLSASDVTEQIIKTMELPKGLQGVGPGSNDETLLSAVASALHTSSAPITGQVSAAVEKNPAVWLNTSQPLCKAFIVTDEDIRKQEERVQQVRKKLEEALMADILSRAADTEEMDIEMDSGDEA
UHRF1 MBD2 ctr: UHRF1 methyl-DNA binding inhibition; Q96T88; UHRF1 binding to methylated oligo, TR-FRET; inhibition, % at 4.4 µM; 0.75% of 370,000 active; in the data active means inhibition above about 21%;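 further: UHRF1 SRA domain binding a hemimethylated CpG hairpin DNA probe; 0% = median of test compound wells and 100% = reference inhibitor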
TDP2 inh: TDP2 (human) inhibition, absorbance primary screen; O95551; recombinant TDP2, T5PNP hydrolysis, p-nitrophenol absorbance 415 nm; inhibition, % at 12.8 µM; 0.34% of 370,000 active; AID 720702;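 active means inhibition above the mean of all tested compounds plus 3 SD, set per campaign, cut at about 25% in these data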;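 further: 0% = DMSO with enzyme and 100% = buffer with substrate but no TDP2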
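Evaluation: % inhibition relative to enzyme-containing and enzyme-free wells. Material: recombinant human TDP2. Benchmarks: enzyme-free and DMSO wells. Timing: enzyme reaction with compound for 2 h at 37 °C. Compound dosing: 12.8 µM only. Measured by: p-Nitrophenol epi absorbance. Reagent: T5PNP substrate at 5 mM, a TopII-DNA adduct mimic. Replication: single well per compound.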
LEDGF integ inh: blocks HIV-1 LEDGF/p75-dependent DNA integration; TR-FRET IN-LEDGF/p75 DNA integration, Eu/Cy5; 0.64% of 370,000 active; AID 743269; inhibition, % at 3.7 µM;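 active means inhibition above the screen-wide mean plus 3 SD, cut at about 13% in these data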;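 further: signal is the Cy5 over europium emission ratio at 671 and 618 nm; 0% = plate median of compound wells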
Alpha artifact: interferes with AlphaScreen signal, flagging NSD2 false positives; 9.4% of 1,500 active; AlphaScreen artifact counterscreen, preloaded methylated H4 peptide; AC35, µM (series often up to 10 µM), inactives show at the top dose activity change, negative = signal loss; shares compounds with NSD2 HMT inh; AID 1053174; call rule not given here
Active calls of the source: *; nt = no result given; [ ] = remark or other dose. Sampled rows, rich in hits. Any-hit rate of the full collection: about 1.9%.

SMILES	Casp6 inh	NSD2 HMT inh	MBD2 inh	UHRF1 MBD2 ctr	TDP2 inh	LEDGF integ inh	Alpha artifact
Cc1cc(C)n(-c2nc(NCc3cccnc3)c3c4c(sc3n2)COC(C)(C)C4)n1	nt	-0.6	1.0	4.0	-7.3	3.9	nt
CN(C)CCNc1ncnc2oc(-c3ccccc3)c(-c3ccccc3)c12	-10.1	50.9*	5.0	-2.3	12.0	-1.2	-6.3%
CCCNC(=O)Cn1nc(C)n2c(cc3cc(F)ccc32)c1=O	4.2	-2.9	-2.0	-3.2	2.8	1.1	nt
CC(C)(C)NC(=O)C(c1ccco1)N(C(=O)Cn1nnc(-c2ccc(F)cc2)n1)c1ccccc1F (configuration not stated)	nt	50.1*	0.4	4.4	-6.1	-0.5	-3.2%
C[C@@H]1CCCCO[C@H](CN(C)S(C)(=O)=O)[C@@H](C)CN([C@H](C)CO)C(=O)c2cc(NS(=O)(=O)c3cccs3)ccc2O1	1.2	nt	nt	nt	nt	nt	nt
CCOC(=O)NCCc1c(C)nc2c(c(C)nn2C(C)(C)C)c1C	nt	68.0*	-6.3	0.7	-1.2	1.7	-6.1%
CCCN(C)C[C@H]1OCCCC[C@@H](C)Oc2ccc(NC(=O)Nc3ccc(OC)cc3)cc2C(=O)N([C@@H](C)CO)C[C@H]1C	-0.2	nt	nt	nt	nt	nt	nt
O=C1ON=C(c2ccccc2)/C1=C/c1ccc(O)cc1	8.1	63.3*	1.8	1.1	-0.9	-2.0	-2.7%
COc1ccc2c3c([nH]c2c1)[C@@H](CO)N(CC1CCOCC1)CC31CN(C(=O)C2CC2)C1	10.1	nt	nt	nt	nt	nt	nt
COc1cc(/C=N/N2CCN(C3c4ccccc4-c4ccccc43)CC2)cc(OC)c1OC	0.0	143.6*	2.3	1.4	4.5	-2.5	1.8%[5 µM]
O=C(Nc1ccc(O)cc1)C1CC=CCC1 (configuration not stated)	nt	126.3*	3.4	9.7	-2.4	2.6	-4.9%
COc1ccc(OC(=O)N(C)C[C@H]2OCc3ccccc3-c3ccccc3C(=O)N([C@H](C)CO)C[C@@H]2C)cc1	2.6	nt	nt	nt	nt	nt	nt
CCOc1ccccc1NCc1nnc(-c2ccccc2)o1	10.5	65.6*	4.5	1.4	-3.3	-3.1	-1.9%
Cc1c(Cl)cnc(NC(=O)COC(=O)c2cccs2)c1Cl	3.0	1.2	-2.7	-0.1	3.6	-3.3	nt
c1ccc(CCN2CN=C(Nc3nc4ccccc4s3)NC2)cc1	0.0	63.6*	1.9	-0.9	10.1	0.2	-2.1%
Cc1ccc2cccc(OCc3cccc([N+](=O)[O-])c3)c2n1	0.1	2.7	1.3	3.2	12.0	3.0	nt
CO[C@@H]1CN(C)C(=O)c2ccc(NC(=O)c3ccc4c(c3)OCO4)cc2OC[C@H](C)N(CCC(F)(F)F)C[C@H]1C	-1.6	nt	nt	nt	nt	nt	nt
COC(=O)c1ccccc1NC(=O)c1ccc(-c2ccccc2F)o1	nt	-2.2	0.7	-1.7	-2.1	-0.1	nt
O=C(C1=C[C@@H](c2ccc(C(F)(F)F)cc2)C[C@@H](OCc2ccc(CO)cc2)O1)N1CCCCCCC1	-1.5	nt	nt	nt	nt	nt	nt
COc1cc(NC(=O)CCn2c(=O)oc3ccccc32)cc(OC)c1OC	3.9	51.1*	6.3	1.5	-3.6	4.8	3.1%
CCOc1cc2c(C#N)c(N3CCOCC3)nc(N)c2c(N)n1	nt	70.4*	-5.2	-12.3	9.1	-0.9	1.4%
O=C(C[C@@H]1CC[C@@H](NC(=O)Nc2cc(F)ccc2F)[C@@H](CO)O1)NCc1ccc2c(c1)OCO2	8.1	nt	nt	nt	nt	nt	nt
Cc1ccc(Cl)cc1N1CCN(C(=O)c2ccc3nc[nH]c3c2)CC1	6.2	51.4*	0.3	-4.2	1.5	-2.2	-4.9%
Cc1ccnc(-n2c(CCN3C(=O)c4ccccc4C3=O)nc3ccccc3c2=O)c1	nt	52.1*	2.9	2.8	-1.4	-5.5	-0.5%
O=C(NCCN1CCOCC1)NC1(C(F)(F)F)Oc2ccccc2O1	nt	55.4*	2.5	-2.5	0.6	-1.3	1.5%
SMILES	Casp6 inh	NSD2 HMT inh	MBD2 inh	UHRF1 MBD2 ctr	TDP2 inh	LEDGF integ inh	Alpha artifact
COc1ccc(NC(=S)NC2CCN(Cc3ccccc3)CC2)cc1OC	-4.3	2.3	3.6	3.1	-3.6	-2.4	nt
COCC(=O)N1C[C@@H](C)[C@@H](OC)CN(C)C(=O)c2cc(NC(=O)c3ccccc3)ccc2OC[C@@H]1C	0.4	nt	nt	nt	nt	nt	nt
COc1ccc(C2C(C(=O)/C=C/c3ccco3)=C(O)C(=O)N2CCN2CCOCC2)cc1OC (configuration not stated)	-0.5	71.7*	0.7	6.7	3.8	11.7	-1.1%
CC(=O)c1ccc(NC(=O)CN2CCN(CC(=O)Nc3ccc(C(C)=O)cc3)CC2)cc1	1.2	nt	-0.8	-0.9	8.6	-2.9	nt
COc1ccc(C(=O)Nc2ccc3[nH]ccc3c2)cc1OC	0.6	50.9*	-1.9	0.4	-12.9	-3.1	5.0%
Cc1ccccc1Nc1nc(N)nc(CSc2nnc3sc4ccccc4n23)n1	nt	66.2*	1.9	-2.7	11.4	-1.6	3.9%
COc1cc(/C=C2\C(=O)ON=C2c2ccccc2)cc(Cl)c1O	1.0	64.2*	-5.8	-1.7	-0.8	1.0	-5.7%
CC(C)NC(=O)NCC[C@H]1CC[C@H](NC(=O)CCN2CCCCC2)[C@H](CO)O1	-85.5	nt	nt	nt	nt	nt	nt
Cc1ccc(-n2nc3c(N4CCC(C(=O)NCCc5ccccc5C)CC4)nnc(C)c3c2C)cc1	nt	-4.1	nt	nt	nt	nt	nt
CCCOc1ccc(CN(C(=O)c2cccc(OC)c2)C2CCS(=O)(=O)C2)cc1 (configuration not stated)	-1.2	-0.5	-2.6	0.7	-3.4	2.4	nt
O=C1CCC(=O)N1CCC(c1ccc(F)cc1)c1ccco1 (configuration not stated)	5.2	5.8	4.6	3.3	8.2	-1.0	nt
CC1(CC(=O)N/N=C/c2cc([N+](=O)[O-])c(O)cc2O)OCCO1	68.7*	59.8*	-8.5	0.7	-5.0	4.1	0.5%
O=C(NC1CCCC1)c1cc(-c2ccccc2Cl)on1	-0.1	-6.0	-1.0	0.1	-0.7	-2.2	nt
Cc1cc(=O)[nH]c(COc2ccccc2)n1	nt	54.7*	4.2	2.0	-2.0	3.8	-4.8%
CN(C)C(=O)C[C@@H]1CC[C@H]2[C@H](COc3ccc(NC(=O)C4CC4)cc3C(=O)N2C)O1	0.6	nt	nt	nt	nt	nt	nt
O=C(Nc1cccc(O)c1)c1cc(-c2ccco2)on1	nt	-3.7	1.8	-3.7	8.1	-1.0	nt
CC(C)NC(=O)Nc1ccc2c(c1)C(=O)N([C@@H](C)CO)C[C@@H](C)[C@@H](CN(C)S(=O)(=O)c1ccccc1)O2	0.5	nt	nt	nt	nt	nt	nt
COc1ccc(NC(=O)Nc2cccc3c2O[C@@H](CN(C)C)[C@@H](C)CN([C@H](C)CO)C3=O)cc1	-3.7	nt	nt	nt	nt	nt	nt
CCOC(=O)/C=C(\C)Sc1cc(=O)oc2ccccc12	nt	-1.1	-9.8	-0.9	5.0	-0.2	nt
CN(C)CCCN1C(=O)c2cccc3c([N+](=O)[O-])ccc(c23)C1=O	nt	70.7*	5.1	0.3	-0.5	2.5	-1.8%
COc1cc2cccc(OC)c(=O)c2c(OC)c1OC	2.5	nt	-0.4	-0.3	-1.6	2.8	nt
